According to the EternaBench riboswitch data:

Tested on: MS2 coat protein
Test: apparent Kd, MS2 coat protein; higher = weaker binding; RNA-MaP array; FMN 200 µM where present
Procedure, shortened: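 The apparent Kd comes from binding curves fitted cluster by cluster, filtered, and summarised as a median. Those curves followed SNAP-549-labelled MS2 coat protein from 0.7 or 1.5 nM, doubling to 3 µM, on Illumina sequencing-chip clusters where stalled E. coli RNA polymerase had transcribed the designs, without and then with constant ligand. The buffer was 100 mM Tris-HCl pH 7.5, 80 mM KCl, 4 mM MgCl2, BSA, DTT, yeast tRNA and Tween-20, and green signal was normalised to red-channel RNA signal and control-cluster median Fmax.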

[1] = designed as: ON switch for flavin mononucleotide, no ligand
[2] = ligand present: flavin mononucleotide, designed as: ON switch for flavin mononucleotide
[3] = designed as: OFF switch for flavin mononucleotide, no ligand
[4] = ligand present: flavin mononucleotide, designed as: OFF switch for flavin mononucleotide

UCCUACAUGGGAGGAUAUCCUCAAGAGACAUGAGGAUCACCCAUGUAUUAUAUGCCUCAUGGCAUGGAGAAGGCCCAUGUAGGU
apparent Kd [1]: 0.205 µM | apparent Kd [2]: 0.157 µM

CUACGGGACGGAGAUCGUGGUGAAGUAGAAGGGUGAGAUGACAUGAGGAUCACCCAUGUAGUAGCGCAGGAUAUACGGCACCGG
apparent Kd [1]: 0.388 µM | apparent Kd [2]: 0.103 µM

AGAAAUAAAAGAGAGGAUAUCCAAAAGAAAACAUGAGGAUCACCCAUGUAAAAGAAAAUAAAAUGGGAGAAGGCUCAAAAUAAAGA
apparent Kd [1]: 0.115 µM | apparent Kd [2]: 0.0226 µM

UGUGCAGAAGGAUAUGCGUAAUGGCCGUGAGGCCUAGAUCUACAUGAGGAUCACCCAUGUAGAAGGUCUGUACU
apparent Kd [3]: 0.0166 µM | apparent Kd [4]: 0.0164 µM

UGGGUAAGUGUAGGAUAUUUAUAUUAAUAGUAUGGAGAAGGACAUGAGGAUCACCCAUGUACAGGGAGUUACCCAUUUCCUCUC
apparent Kd [3]: 0.778 µM | apparent Kd [4]: 1.2 µM

GCACUUACGUUAGGAUAUGUAUCGGAAAACGAUACAGAAGGAAUAUGGGAACAUGAGGAUCACCCAUGUUCCUGAGACAAGUGC
apparent Kd [1]: 0.0465 µM | apparent Kd [2]: 0.0264 µM

GUCAAGCUAGGAUAUACAUGAGGAUCACCCAUGUUAUCCUCGUGGGCAGUUUCUUCAUGUAGAAGGAGCAAAGG
apparent Kd [3]: 0.038 µM | apparent Kd [4]: 0.0166 µM

CUUAUGUGAGGAUAUCAGUAGUGAUACGAUAGUAUUACUGCUGAGAAGGCACAUGAGGAUCACCCAUGUUCCUC
apparent Kd [3]: 0.117 µM | apparent Kd [4]: 0.422 µM

AUCGGCCCGUAGAAGGGUGACAUGAGGAUCACCCAUGUGCCGCGUGCAUUUAUGCCUCCGCGGCCACAGGAUAUACGGAGUUGA
apparent Kd [1]: 0.061 µM | apparent Kd [2]: 0.05 µM

GCAAUAGCAUGAGGAUAUGUUGGAGUUUAGACAGCAGAAGGCAUGUCAUAAGACAUGAGGAUCACCCAUGUAGUUACAAUGGCA
apparent Kd [1]: 0.0226 µM | apparent Kd [2]: 0.0115 µM

AUAGAAGUCUAGAAGGACCUAGCUGUAUACCGUCGAGGUAUAUAGCUAGGUAGGAUAUGGGACAUGAGGAUCACCCAUGUGUUG
apparent Kd [1]: 0.0329 µM | apparent Kd [2]: 0.00919 µM

CUUUUGUGAGGAUAUCAGUAGUAAAAAAAUUAAAUUACUACUGAGAAGGCACAUGAGGAUCACCCAUGUUCCUC
apparent Kd [3]: 0.0391 µM | apparent Kd [4]: 0.262 µM

GCUAUCGGGUGAGGAUAUAUAAUUGUGAUUAAAAUAGAAGGCAUCUCAGAAGACAUGAGGAUCACCCAUGUAGUUAAGAUGGCA
apparent Kd [1]: 0.0238 µM | apparent Kd [2]: 0.0201 µM

GCGCAUGUCACAGGAUAUCCCAUAGUGUACAUGAGGAUCACCCAUGUACUGCAAUGCAGACACAAGGAGAAGGGUGAGACUCGU
apparent Kd [1]: 0.0848 µM | apparent Kd [2]: 0.0967 µM

AGUGUGGGAGGAUAUACAUGAGGAUCACCCAUGUGAGUUGGCUCACAUGCUACGCUUCGUAGAAGGCCCAAAGA
apparent Kd [3]: 0.0888 µM | apparent Kd [4]: 0.29 µM

AGUAGAUCAGGAUAUACGUAAAUGGUAAUUAUGUAACUUCAACAUGAGGAUCACCCAUGUAGAAGGGAUCUACA
apparent Kd [3]: 0.0146 µM | apparent Kd [4]: 0.0151 µM

ACGUUUUUUGAGGAUAUGCGAUAGUUUUAUAUCGUAGAAGGCGAUACAUGAGGAUCACCCAUGUUUAUGGGCAU
apparent Kd [3]: 0.167 µM | apparent Kd [4]: 0.197 µM

GAGGAGCAAGGAUAUACGAGGAUAGGGAAGGUUGGAGAGUGACAUGAGGAUCACCCAUGUAGAAGGUGCAAGGG
apparent Kd [3]: 0.114 µM | apparent Kd [4]: 0.074 µM

GGAUAGGACAGAGGAUAUACGUGCUAGAGAUACUAGCAAAAUUUCCUCACAUGAGGAUCACCCAUGUAGAAGGCUGGCCUAUCG
apparent Kd [3]: 0.0141 µM | apparent Kd [4]: 0.379 µM

GGAAGACAAAGUCUUCCAUAACGAACAUGAGGAUCACCCAUGUAGGAUAUGCUACUCAAAGAGUAGCAGAAGGACAUGUGUCUU
apparent Kd [3]: 0.0281 µM | apparent Kd [4]: 0.129 µM

GCCUUCGCAUGAGGAUAUGCUCCGGUUUCCGGAGCAGAAGGCAUGUCAUAAGACAUGAGGAUCACCCAUGUAGUUAAGAAGGCA
apparent Kd [1]: 0.57 µM | apparent Kd [2]: 0.0317 µM

CGUCAGUGAGGAUAUGGUGUCGUUUACAUGAGGAUCACCCAUGUUUCAUGGGACUAGAGACUAGAAGGUACUGACG
apparent Kd [3]: 0.0974 µM | apparent Kd [4]: 0.266 µM

CAGUACUGAGGAUAUACAUGAGGAUCACCCAUGUGCCUCAGGUAGGAUACUACCAUUAGUAGAAGGCAGUACUG
apparent Kd [3]: 0.197 µM | apparent Kd [4]: 0.0377 µM

UAUGGUAAAGUCAGGAUAUACGUACAUCGUUCUAGGUAGAAGGGACAUGAGGAUCACCCAUGUAUGGUAGUGUU
apparent Kd [3]: 0.106 µM | apparent Kd [4]: 0.107 µM
